Legend:
[1] = molecular target: Apoptosis regulator Bcl-2 (Homo sapiens, UniProt P10415); test: Displacement of fluorescein labeled Bax peptide from Bcl2 by fluorescence polarization assay
[2] = Cytotoxicity against IL3-dependent mouse FL5.12 cells overexpressing human Bcl2 assessed as cell viability after 24 hrs by MTS assay in absence of serum; assay type: functional, cell-based; settings: FL5.12, 24 h
In short: (§1)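 Mouse FL5.12 cells transfected with Bcl-XL or Bcl-2, deprived of IL-3 (no FBS or WEHI-3B conditioned medium) for 2 days. Then moved to serum-free gelatin medium (3.4 mg/mL bovine gelatin) with serially diluted compound for 24 h. Viability by MTS or CellTiter-Glo. Determinations in duplicate.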

[3] = Cytotoxicity against IL3-dependent mouse FL5.12 cells overexpressing human Bcl-XL assessed as cell viability after 24 hrs by MTS assay in absence of serum; assay type: functional, cell-based; settings: FL5.12, 24 h; in short: as §1
[4] = Cytotoxicity against human NCI-H146 cells assessed as cell viability after 48 hrs in presence of 10% human serum; assay type: functional, cell-based; settings: NCI-H146, 48 h
In short: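 NCI-H146 SCLC cells maintained in RPMI 1640 with 10% FBS at 37 °C, 5% CO2. Treated for 48 h in medium with 10% human serum. Viability by CellTiter-Glo luminescence. Values from duplicate runs.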

[5] = AUC in Sprague-Dawley rat at 5 mg/kg, po; assay type: ADME, organism-based; parameters: dose 5 mg/kg, route oral; settings: plasma
In short: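 Sprague-Dawley rats, single 5 mg/kg oral dose by gavage in 10% DMSO in PEG-400, n = 3. Heparinized blood taken before dosing and at set times. Plasma proteins precipitated with acetonitrile, then LC-MS/MS against spiked plasma standards with an internal standard. AUC by linear trapezoidal rule.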

[6] = Ratio of AUC for Sprague-Dawley rat at 5 mg/kg, po to EC50 for human NCI-H146 cells in presence of 10% human serum; assay type: functional
In short: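 The cells were treated for 48 h in medium with 10% human serum, and viability was read by CellTiter-Glo luminescence.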

[7] = Cmax in Sprague-Dawley rat at 5 mg/kg, po; assay type: ADME, organism-based; parameters: dose 5 mg/kg, route oral; settings: in vivo
In short: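 Rats (Sprague-Dawley) given 5 mg/kg by oral gavage in 10% DMSO/PEG-400, n = 3. Serial heparinized blood samples. Plasma drug level by LC-MS/MS after acetonitrile protein precipitation, quantified by linear regression of peak-area ratio to internal standard. Concentration–time data fitted multiexponentially.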

[8] = Oral bioavailability in Sprague-Dawley rat at 5 mg/kg; assay type: ADME, organism-based; settings: in vivo
[9] = AUC in CD1 mouse at 50 mg/kg, po; assay type: ADME, organism-based; parameters: dose 50 mg/kg, route oral; settings: plasma
In short: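 CD-1 mice, single 50 mg/kg oral gavage in 2% DMSO/5% Tween-80/20% propylene glycol/73% D5W, n = 27. Groups of three euthanized by CO2 at set times and blood taken by cardiac puncture. Plasma by LC-MS/MS. AUC by linear trapezoidal rule.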

[10] = AUC in Beagle dog at 2.5 mg/kg, iv or po; assay type: ADME, organism-based, Canis lupus familiaris; parameters: dose 2.5 mg/kg, route oral; settings: plasma
In short: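 Beagle dogs, single 2.5 mg/kg dose in 10% DMSO in PEG-400, n = 3 per route. Intravenous dose given as a slow cephalic-vein bolus; oral dose by gavage followed by 10 mL water. Plasma by LC-MS/MS. AUC by linear trapezoidal rule.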

[11] = AUC in cynomolgus monkey at 2.5 mg/kg, po; assay type: ADME, organism-based, Macaca fascicularis; parameters: dose 2.5 mg/kg, route oral; settings: plasma
In short: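 Cynomolgus monkeys, single 2.5 mg/kg oral dose in 10% DMSO in PEG-400 by gastric intubation followed by 5 mL water, n = 3. Serial heparinized plasma assayed by LC-MS/MS. AUC by linear trapezoidal rule.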

[12] = Oral elimination half life in Sprague-Dawley rat; assay type: ADME, organism-based; settings: in vivo, read-out: beta t1/2 (converted)
[13] = Oral elimination half life in CD1 mouse; assay type: ADME, organism-based; settings: in vivo, read-out: beta t1/2 (converted)
[14] = Oral elimination half life in Beagle dog; assay type: ADME, organism-based, Canis lupus familiaris; settings: in vivo, read-out: beta t1/2 (converted)
[15] = Oral elimination half life in cynomolgus monkey; assay type: ADME, organism-based, Macaca fascicularis; settings: in vivo, read-out: beta t1/2 (converted)
[16] = Oral bioavailability in CD1 mouse; assay type: ADME, organism-based; settings: in vivo
[17] = Oral bioavailability in Beagle dog; assay type: ADME, organism-based, Canis lupus familiaris; settings: in vivo
[18] = Oral bioavailability in cynomolgus monkey; assay type: ADME, organism-based, Macaca fascicularis; settings: in vivo
[19] = Oral bioavailability in Sprague-Dawley rat; assay type: ADME, organism-based; settings: in vivo
NCI-H1963 (Homo sapiens) = test: Antitumor activity against human NCI-H1963 cells xenografted C.B-17 SCID-bg mouse assessed as inhibition of tumor growth at 100 mg/kg, po daily once for 21 days; settings: 504 h, read-out: TGI

Apoptosis regulator Bcl-2, sequence (P10415 whole entry): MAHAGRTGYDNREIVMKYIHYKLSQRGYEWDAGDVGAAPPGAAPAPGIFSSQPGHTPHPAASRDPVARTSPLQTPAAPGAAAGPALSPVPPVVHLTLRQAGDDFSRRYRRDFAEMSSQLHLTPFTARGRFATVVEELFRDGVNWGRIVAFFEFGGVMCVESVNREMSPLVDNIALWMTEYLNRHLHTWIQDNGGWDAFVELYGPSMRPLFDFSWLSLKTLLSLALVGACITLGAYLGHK

SMILES: CN(C)CC[C@H](CSc1ccccc1)Nc1ccc(S(=O)(=O)NC(=O)c2ccc(N3CCN(Cc4ccccc4-c4ccc(Cl)cc4)CC3)cc2)cc1C#N
- Ki [1]: < 1 nM
- EC50 [2]: 49 nM
- EC50 [3]: 225 nM
- EC50 [4]: 1930 nM
- AUC [5]: 2.19 µM·h
- Ratio [6]: 1.1

SMILES: CN(C)CC[C@H](CSc1ccccc1)Nc1ccc(S(=O)(=O)NC(=O)c2ccc(N3CCN(CC4=C(c5ccc(Cl)cc5)CCC(C)(C)C4)CC3)cc2)cc1[N+](=O)[O-]
- Ki [1]: < 1 nM
- EC50 [2]: 0.6 nM
- EC50 [3]: 0.9 nM
- EC50 [4]: 98 nM

SMILES: CN(C)CC[C@H](CSc1ccccc1)Nc1ccc(S(=O)(=O)NC(=O)c2ccc(N3CCN(Cc4ccccc4-c4ccc(Cl)cc4)CC3)cc2)cc1OC(F)(F)F
- Ki [1]: < 1 nM
- EC50 [2]: 230 nM
- EC50 [3]: 805 nM
- EC50 [4]: 5080 nM

SMILES: CN(C)CC[C@H](CSc1ccccc1)Nc1ccc(S(=O)(=O)NC(=O)c2ccc(N3CCN(CC4=C(c5ccc(Cl)cc5)CCCCC4)CC3)cc2)cc1[N+](=O)[O-]
- Ki [1]: < 1 nM
- EC50 [2]: < 1 nM
- EC50 [3]: 5 nM
- EC50 [4]: 51.9 nM

SMILES: CN(C)CC[C@H](CSc1ccccc1)Nc1ccc(S(=O)(=O)NC(=O)c2ccc(N3CCN(CC4=C(c5ccc(Cl)cc5)CCOC4)CC3)cc2)cc1[N+](=O)[O-]
- Ki [1]: 2.4 nM
- EC50 [2]: 33 nM
- EC50 [3]: 55 nM
- EC50 [4]: 266 nM

SMILES: CN(C)CC[C@H](CSc1ccccc1)Nc1ccc(S(=O)(=O)NC(=O)c2ccc(N3CCN(CC4=C(c5ccc(Cl)cc5)CCCC4)CC3)cc2)cc1[N+](=O)[O-]
- Ki [1]: < 1 nM
- EC50 [2]: 11 nM
- EC50 [3]: 29 nM
- EC50 [4]: 25.7 nM
- AUC [5]: 0.65 µM·h
- Ratio [6]: 25.3

SMILES: CN(C)CC[C@H](CSc1ccccc1)Nc1ccc(S(=O)(=O)NC(=O)c2ccc(N3CCN(CC4=C(c5ccc(Cl)cc5)CCC4)CC3)cc2)cc1[N+](=O)[O-]
- Ki [1]: < 1 nM
- EC50 [2]: 51 nM
- EC50 [3]: 143 nM
- EC50 [4]: 691 nM

SMILES: CN(C)CC[C@H](CSc1ccccc1)Nc1ccc(S(=O)(=O)NC(=O)c2ccc(N3CCN(C/C4=C(\c5ccc(Cl)cc5)CCCCCC4)CC3)cc2)cc1[N+](=O)[O-]
- Ki [1]: < 1 nM
- EC50 [2]: 39 nM
- EC50 [3]: 21 nM
- EC50 [4]: 200 nM

SMILES: O=C(NS(=O)(=O)c1ccc(NCCSc2ccccc2)c([N+](=O)[O-])c1)c1ccc(N2CCN(Cc3ccccc3-c3ccc(Cl)cc3)CC2)cc1
- Ki [1]: < 1 nM
- EC50 [4]: 33000 nM
- Cmax [7]: 1150 nM
- AUC [5]: 10.4 µM·h
- bioavailability [8]: 28%
- Ratio [6]: 0.32

SMILES: CN(C)CC[C@H](CSc1ccccc1)Nc1ccc(S(=O)(=O)NC(=O)c2ccc(N3CCN(Cc4ccccc4-c4ccc(Cl)cc4)CC3)cc2)cc1S(=O)(=O)C(F)(F)F
- Ki [1]: < 1 nM
- EC50 [2]: 4.7 nM
- EC50 [3]: 12 nM
- EC50 [4]: 39.4 nM
- AUC [5]: 0.83 µM·h
- Ratio [6]: 21

SMILES: O=C(NS(=O)(=O)c1ccc(N[C@H](CCN2CCOCC2)CSc2ccccc2)c([N+](=O)[O-])c1)c1ccc(N2CCN(Cc3ccccc3-c3ccc(Cl)cc3)CC2)cc1
- Ki [1]: < 1 nM
- EC50 [4]: 610 nM
- Cmax [7]: 200 nM
- AUC [5]: 1.16 µM·h
- bioavailability [8]: 16%
- Ratio [6]: 1.9

SMILES: CN(C)CC[C@H](CSc1ccccc1)Nc1ccc(S(=O)(=O)NC(=O)c2ccc(N3CCN(Cc4ccccc4-c4ccc(Cl)cc4)CC3)cc2)cc1S(C)(=O)=O
- Ki [1]: < 1 nM
- EC50 [2]: 170 nM
- EC50 [3]: 415 nM
- EC50 [4]: 3490 nM

SMILES: CN(C)CC[C@H](CSc1ccccc1)Nc1ccc(S(=O)(=O)NC(=O)c2ccc(N3CCN(Cc4ccccc4-c4ccc(Cl)cc4)CC3)cc2)cc1
- Ki [1]: < 1 nM
- EC50 [2]: 2700 nM
- EC50 [3]: 15000 nM
- EC50 [4]: 78700 nM

SMILES: O=C(NS(=O)(=O)c1ccc(N[C@H](CCN2CCOCC2)CSc2ccccc2)c(S(=O)(=O)C(F)(F)F)c1)c1ccc(N2CCN(CC3=C(c4ccc(Cl)cc4)CCCC3)CC2)cc1
- Ki [1]: < 1 nM
- EC50 [2]: 1.1 nM
- EC50 [3]: 0.7 nM
- EC50 [4]: 58.9 nM
- AUC [5]: 3.87 µM·h
- Ratio [6]: 65.7
- AUC [9]: 25.2 µM·h
- AUC [10]: 3.8 µM·h
- AUC [11]: 1.9 µM·h

SMILES: Cc1cc(S(=O)(=O)NC(=O)c2ccc(N3CCN(Cc4ccccc4-c4ccc(Cl)cc4)CC3)cc2)ccc1N[C@H](CCN(C)C)CSc1ccccc1
- Ki [1]: < 1 nM
- EC50 [2]: 673 nM
- EC50 [4]: 28800 nM

SMILES: CN(C)CC[C@H](CSc1ccccc1)Nc1ccc(S(=O)(=O)NC(=O)c2ccc(N3CCN(Cc4ccccc4-c4ccc(Cl)cc4)CC3)cc2)cc1C(F)(F)F
- Ki [1]: < 1 nM
- EC50 [2]: 42 nM
- EC50 [3]: 122 nM
- EC50 [4]: 2460 nM
- Cmax [7]: 370 nM
- AUC [5]: 4.41 µM·h
- bioavailability [8]: 24%
- Ratio [6]: 1.8

SMILES: CN(C)CC[C@H](CSc1ccccc1)Nc1ccc(S(=O)(=O)NC(=O)c2ccc(N3CCN(Cc4ccccc4-c4ccc(Cl)cc4)CC3)cc2)cc1C(=O)C(F)(F)F
- Ki [1]: < 1 nM
- EC50 [2]: 55 nM
- EC50 [3]: 329 nM
- EC50 [4]: 2010 nM
- AUC [5]: 1.25 µM·h
- Ratio [6]: 0.62

SMILES: CN(C)CC[C@H](CSc1ccccc1)Nc1ccc(S(=O)(=O)NC(=O)c2ccc(N3CCN(Cc4ccccc4-c4ccc(Cl)cc4)CC3)cc2)cc1[N+](=O)[O-] [ABT 737]
- EC50 [2]: 7.7 nM
- EC50 [3]: 30 nM
- EC50 [4]: 87 nM
- AUC [5]: 0.28 µM·h
- bioavailability [8]: 6%

SMILES: CC1(C)CCC(c2ccc(Cl)cc2)=C(CN2CCN(c3ccc(C(=O)NS(=O)(=O)c4ccc(N[C@H](CCN5CCOCC5)CSc5ccccc5)c(S(=O)(=O)C(F)(F)F)c4)cc3)CC2)C1 [NAVITOCLAX]
- EC50 [2]: 5.9 nM
- EC50 [3]: 4.2 nM
- EC50 [4]: 86.7 nM
- AUC [5]: 6.26 µM·h
- bioavailability [8]: 20%
- AUC [9]: 56.7 µM·h
- AUC [10]: 27.8 µM·h
- AUC [11]: 6.61 µM·h
- half-life [12]: 4 h
- half-life [13]: 4 h
- half-life [14]: 4 h
- half-life [15]: 4 h
- bioavailability [16]: 20%
- bioavailability [17]: 20%
- bioavailability [18]: 20%
- bioavailability [19]: 20%
- inhibition in vivo at 100 mg/kg (NCI-H1963 (Homo sapiens)): 100%

Reference: ChEMBL document CHEMBL1142517, “Discovery of an orally bioavailable small molecule inhibitor of prosurvival B-cell lymphoma 2 proteins” (J Med Chem, 2008)
